Measured values as given in the EternaBench riboswitch data.

System: MS2 coat protein
Test: apparent Kd, MS2 coat protein; higher = weaker binding; RNA-MaP array
Method in brief: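 RNA designs were transcribed from sequenced DNA templates on an Illumina sequencing chip and then incubated at room temperature with fluorescently labeled MS2 coat protein at 1.5 nM to 3 μM, with or without input ligand, in Tris-HCl pH 7.5 buffer containing KCl, MgCl2, BSA, DTT, tRNA and Tween20. Incubation lasted 0.8–1.5 h at the lowest protein concentrations and 10–20 min at the highest. Apparent Kd is the median of binding-curve fits made for each cluster. Designs measured on fewer than 10 clusters were excluded.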

[1] = designed as: OFF switch for flavin mononucleotide, no ligand
[2] = ligand present: flavin mononucleotide, designed as: OFF switch for flavin mononucleotide
[3] = designed as: ON switch for tryptophan, no ligand
[4] = ligand present: tryptophan, designed as: ON switch for tryptophan
[5] = designed as: ON switch for flavin mononucleotide, no ligand
[6] = ligand present: flavin mononucleotide, designed as: ON switch for flavin mononucleotide
[7] = designed as: OFF switch for theophylline, no ligand
[8] = ligand present: theophylline, designed as: OFF switch for theophylline
[9] = designed as: OFF switch for tryptophan, no ligand
[10] = ligand present: tryptophan, designed as: OFF switch for tryptophan

Row | Sequence | apparent Kd [1] [nM] | apparent Kd [2] [nM] | also measured
1 | GGAAUGUCAGGAUAUCUAAUUACCCAGAAAGAUAUGGAACCAGAGAAGGGACAUGAGGAUCACCCAUGUAUAAC | 10.2 | 12.4 | 
2 | CUAAUGGUUGCAGGAUAUCGAAAACCGCACAUGAGGAUCACCCAUGUCGCUAAGCGUGACAUAGUCGAGAAGGGCAUGACAACU | 37.3 | 14.8 | 
3 | CUCUUAGAAGGAUAUUAAUAAUGUUACAUGAGGAUCACCCAUGUCUCAAUAUGUGACCGUUAAGAAGGUCUAUCGC | 9.2 | 8.16 | 
4 | UAAUAGAAAGGAUAUACAUAGGUUGGCUAAUGACGUUCCGAACAUGAGGAUCACCCAUGUAGAAGGUUCUGCGU | 12.4 | 29.5 | 
5 | CAUGACAUGAGGAUCACCCAUGUAUCCAGUCGAGGACCGGUACGGCCGCCACUCGGUGCCUUCAAAUUUACAGACAGGUGACAGG |  |  | apparent Kd [3]: 33.7 nM; apparent Kd [4]: 22.8 nM
6 | CCAGCAUGGCAGACCAUACAUGAGGAUCACCCAUGUAGAAGCUAGGAUAUAAAUGUAACACACUAUUAGAAGGAGCGCUACCUU | 8.55 | 6.51 | 
7 | CUCGGCGCCCAAGGAUAUAGUGGAGGUAAGAAACUAGAAGGUGGUGUGCUAACAUGUUGUCCUUUACAUGAGGAUCACCCAUGU | 38.6 | 32.9 | 
8 | GAUGAGCGCACGGGAAUAAACAUGAGGAUCACCCAUGUCGUUAGAAGGGUAUUCGCCGGGACCAUACAGGAUAUAACGCGUCAC |  |  | apparent Kd [5]: 25.7 nM; apparent Kd [6]: 21 nM
9 | GUUUACAUGAGGAUCACCCAUGUCGCCGGCCGAGGACCGGUACGGCCGCCACUCGUCCUAAUGGCACUUGACUUCCCUAUUAAGU |  |  | apparent Kd [3]: 20.3 nM; apparent Kd [4]: 24.3 nM
10 | GAUCCGCUCGAGAAGGUCGUCGGGCACCGAGUCGAAGGAUAUCGAGAAUGAAGACAUGAGGAUCACCCAUGUGAGGAGCGAUCC | 136 | 126 | 
11 | UCUUCAAUAGUAAGGAUAUCCAUAACAACAUUCAAGGAGAAGGUACAUGAGGAUCACCCAUGUGGAGUCAAUAA | 13.1 | 19.8 | 
12 | UGAUACAUGAGGAUCACCCAUGUUGAUCCCGAGAAGUCCGUAAGAAGGACAGACACGAUGGAUCUGUAGGAUAUUACGACGGAC | 182 | 122 | 
13 | GCUGCCGUCGGUGAAAACUCCCAUGCAGAUACCAGCGCAUUCCGCCGCCCUUGGCAGCUGCAUACAUGAGGAUCACCCAUGUGUU |  |  | apparent Kd [7]: 84.4 nM; apparent Kd [8]: 147 nM
14 | AUCUGGAGAGGAUAUUGAUCGGAACACAUGAGGAUCACCCAUGUGAGCCCUCGUGUCCCUCAAGAAGGCUCGGGCG | 5.73 | 7.71 | 
15 | CCCGGUGACUAGAAGGCGCCACAUGAGGAUCACCCAUGUAUCAAAGACCGGUGAUUGCCGACGGGCGAGGAUAUAGGUGCGACG | 8.18 | 14.5 | 
16 | CGGUAGUUUUAGAAGGAGCAACCAAGUUUACAUGAGGAUCACCCAUGUGUGAGGAUAUGUUAAGGCUAGGAUAUAAUAGAACCU | 25.4 | 23.4 | 
17 | ACGAAUGUAGGAUAUACCAGUAGGAGAUGGGUAUCAGCACCACAUGAGGAUCACCCAUGUAGAAGGACACGUGA | 38.4 | 40.3 | 
18 | CCGCGCGUAGGAUAUACUAGUGUAUCAGUCGGUAUUGGAAAACAUGAGGAUCACCCAUGUAGAAGGACGCUAAU | 8.4 | 10.5 | 
19 | GCGGAACAUGAGGAUCACCCAUGUAAGGAUAUCGUGAGGGAACGGCAGCAACACUGAUCGAGAAGGUACAGGGC | 23 | 36.4 | 
20 | GGGCACAUGAGGAUCACCCAUGUCCAACGGCGAGGACCGGUACGGCCGCCACUCGGUAUAAGCUUCGAAAAGGAGGAUCCUGCAG |  |  | apparent Kd [3]: 38.4 nM; apparent Kd [4]: 30.9 nM
21 | ACAAACUCAGGAUAUAACGGUGGACACAUGAGGAUCACCCAUGUAAUCCGUGUGACUUAUUUAGAAGGGAGGCGAU | 8.35 | 8.34 | 
22 | GUGAGACAUGAGGAUCACCCAUGUUAGGAUAUAAAAGGCAAACGUAAUGGCGAGGUUAAUAGAAGGAACAGAAA | 15.6 | 11.9 | 
23 | AGAUCCCUGGUGAGGAUAUGUGAGACAUUCCCAGGACAGAAGGCACAUGAGGAUCACCCAUGUGUUGGGUAAUU | 6.32 | 6.65 | 
24 | AACAAACAUGAGGAUCACCCAUGUGAGGAUAUCAAGUCCAUACCCUAAGAGGGAGUUUUGAGAAGGCACGUGUA | 11.2 | 15.1 | 
25 | GAAAUAGUAGUUAGGAUAUGUAAUUGAAGACAUAUACAGAAGGAACAUGAGGAUCACCCAUGUAUUGGGAUGGA | 196 | 126 | 
26 | UUAUUCCCGGAGGAUAUCGACGUAUUUGGCGCCCGAGAAGGCCGGACAUGAGGAUCACCCAUGUCCCGUGCUCU | 5.66 | 5.82 | 
27 | GGAACAUGAGGAUCACCCAUGUAAUCACGACGAGGACCGGUACGGCCGCCACUCGUAUUCACGCAAGGUAGAGGAAUACGUAGGC |  |  | apparent Kd [9]: 12.6 nM; apparent Kd [10]: 13.8 nM
28 | UGUCGUAAAGGAUAUACAUGAGGAUCACCCAUGUCGGCCGUUAGGCCGUAAGGUGUGCGUAGAAGGUUACAUUG | 191 | 149 | 

Row | Sequence | apparent Kd [1] [nM] | apparent Kd [2] [nM] | also measured
29 | UAUGUACAUGAGGAUCACCCAUGUCAGGAUAUCUUCGAUUAGACCAUUAGCGCCGCGGAGAGAAGGGACGUAGA | 16 | 15.1 | 
30 | GGAUACUUUGGAGGAUAUAAUUUUAUCAUCACUUGUGAUCGAUGACAUGAGGAUCACCCAUGUAAUUAGAAGGCCAUUAAUUAC |  |  | apparent Kd [5]: 239 nM; apparent Kd [6]: 38.4 nM
31 | AAGUUACACAAGAAGGAGGGCGACUUUUUCACAUGAGGAUCACCCAUGUAUCCUCUUGGAGGAACCUAGGAUAUUGCUAAGCGU | 175 | 170 | 
32 | GUAUGAGAAGCAUAUACAUGAGGAUCACCCAUGUCCUCAGCGGAGGAUAUGUCUUUCAGGAGUAUACAGAAGGCCGCGGAAUUC | 346 | 260 | 
33 | AGUCACUUCUAGAAGGCGCGGACUUACUAGCGGCGAGGAUAUAGUAGGAACAUGAGGAUCACCCAUGUCUAUUGGGUACGGCCC | 14.2 | 14.9 | 
34 | ACGGUUCGAGGAUAUGUCGGUAGUUACAUGAGGAUCACCCAUGUUGUGACAUCGUGGUGGACAGAAGGCGACAUCC | 201 | 119 | 
35 | GAUAGAUAUGUAAGGAUAUGUGACGCGCUUGAGAAACAGAAGGAACAUGAGGAUCACCCAUGUAGAUGUUGUGA | 11.2 | 9.94 | 
36 | AAAAGGUCCGCUACAUGAGGAUCACCCAUGUAAAGGGUAAAUCAGGAUAUGGACGGGAGUCUUAACCAGAAGGGAUUACAGGUC |  |  | apparent Kd [5]: 31.6 nM; apparent Kd [6]: 25.1 nM
37 | UGCGUCGUUUAGAAGGGAGUGGCCCAACAUGAGGAUCACCCAUGUGACGCUCAGAAUGUAUUUGCUCAGGAUAUAAAUGUCUUU | 162 | 123 | 
38 | UUACAACUAAUGGAUACCAGCCGCGUGCUAGUGGUAGCAUACAUGAGGAUCACCCAUGUCGGCCCUUGGCAGCCACGCCCAUGCU |  |  | apparent Kd [7]: 14.5 nM; apparent Kd [8]: 21.5 nM
39 | CCAUUGCAUGGAGGAUAUGAGCAGUAAGUACUCUCAGAAGGCCACGGAGUAAACAAACCAUCUUACAUGAGGAUCACCCAUGUA |  |  | apparent Kd [5]: 13 nM; apparent Kd [6]: 7.69 nM
40 | AUGCCACCAUACCGCAGUAAUACAUGAGGAUCACCCAUGUAGGAGGAUAUACUUUUGGUAAUGAUGUAGAAGGCCUAGUGGUAC |  |  | apparent Kd [5]: 5.91 nM; apparent Kd [6]: 6.09 nM
41 | CAAUUUCGAAUAGAUACCAGCUGUCAUAAACACAUGAGGAUCACCCAUGUGCUUCUCGUCAGCCCUUGGCAGCUAUAACUAGAGC |  |  | apparent Kd (designed as: ON switch for theophylline, no ligand): 15.8 nM; apparent Kd (ligand present: theophylline, designed as: ON switch for theophylline): 10 nM
42 | UAACGCCCCUUAGGAUAUCCACGUAACCCCUCCCCCGUAAGUAGAAACAUGAGGAUCACCCAUGUGGAGAAGGAAGUGACCCGC | 20.8 | 18.9 | 
43 | GCGCCUCCCAAGGAUAUAACGCGUCUCUAAGGAUUAGAAGGUGGGACAUGAGGAUCACCCAUGUGACUCCUUUA | 7.31 | 7.37 | 
44 | UUAAUUCAGUGCCACAUGAGGAUCACCCAUGUCCAUACUCAAAAGGAUAUAUGCGGUUUCUAAGUAUAGAAGGUUUGUACACGA |  |  | apparent Kd [5]: 130 nM; apparent Kd [6]: 89 nM
45 | UGACUCUCUGUCAGGAUAUAACAAGCUACAGUUUAUUAGAAGGGACAUGAGGAUCACCCAUGUUGAACACCCGA | 7.94 | 7.98 | 
46 | CUACAUGGGCUCGAUACCAGUCAGCUCUCGCGUCUCUCAGACAUGAGGAUCACCCAUGUUGACCCUUGGCAGCGACGAUGUAGGC |  |  | apparent Kd [7]: 79.8 nM; apparent Kd [8]: 500 nM
47 | UGUCACUGUUUGGUUCAAUGAAGAAGAAUUCGAGGACCGGUACGGCCGCCACUCGCUAUGCAACAUGAGGAUCACCCAUGUAAAA |  |  | apparent Kd [9]: 15.8 nM; apparent Kd [10]: 15.3 nM
48 | GUUAGUCCACGAGGAUAUCGAAAUCGGCCCAGUGAAUUUUCACAUGAGGAUCACCCAUGUCAUAUCGAGAAGGCGUCUGAAAGC | 35.7 | 41.9 | 
49 | UCUAACCUAGGAUAUACAUGCCUUGCGUAGCACAUCCGUUUACAUGAGGAUCACCCAUGUAGAAGGAGGGACGG | 6.55 | 8.51 | 
50 | GAAUUAGUGUUGGAGGAUAUCCCAUGUCUUACAUGAGGAUCACCCAUGUCCGGACAACGACAAAAGGAGAAGGCCAUCAUCAUGUC |  |  | apparent Kd [5]: 772 nM; apparent Kd [6]: 80.8 nM
51 | GCAGACAUGAGGAUCACCCAUGUACUUGGGCGAGGACCGGUACGGCCGCCACUCGUAGACUUGACGAGGAAAUGUUCUCGCAGGG |  |  | apparent Kd [3]: 22.4 nM; apparent Kd [4]: 19.1 nM
52 | GCGUGACAUGAGGAUCACCCAUGUAGACUUGUGGAAGGAUAUACGAGAGUUCGAGUUAAGGUAGAAGGUCCCGAUG |  |  | apparent Kd [5]: 41.3 nM; apparent Kd [6]: 16.3 nM
53 | AAGCCACAUGAGGAUCACCCAUGUAAGGGUACCUGAGGAUAUCCGGCGGGACAGAAAGGAGGAGAAGGCAGAUCCA |  |  | apparent Kd [5]: 50.2 nM; apparent Kd [6]: 33 nM
54 | AGGACGUCAGGAUAUUCUAUGUGGCUCUAAUGGCCGACCAUGAAGAAGGGACAUGAGGAUCACCCAUGUGAGCU | 25.7 | 50.1 | 
55 | AGAACCCAAGAGGAUACCAGAACGACAAUCAAAUCUUUUUACAUGAGGAUCACCCAUGUUUUCCCUUGGCAGCCUCAUGCACGAC |  |  | apparent Kd [7]: 72.1 nM; apparent Kd [8]: 60.8 nM
